The record followed here is ChEMBL document CHEMBL2346577, “Isolation, structure, and biological activity of Phaeofungin, a cyclic lipodepsipeptide from a Phaeosphaeria sp. Using the Genome-Wide Candida albicans Fitness Test” (J Nat Prod, 2013).

In series [1] the test system is Candida albicans. Briefly: Induction of ATP release from cytoplasm of Candida albicans SC5314 at >MIC by Promega Bactiter Glo assay. In kind it is functional, organism-based. In a few lines:
(§1)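 ATP leaking from fungal cells exposed to compound was measured by BacTiter Glo luminescence per manufacturer's instructions, in parallel with whole-cell growth inhibition across a concentration series. Release was referenced to basal ATP release in the assay and to total ATP release for each strain.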

In series [2] the test system is Candida albicans. Briefly: Induction of ATP release from cytoplasm of Candida albicans isolate 2323 at >MIC by Promega Bactiter Glo assay. The format is functional, organism-based. In a few lines:
as §1

Series [3] relates to Candida albicans. In words: Antifungal activity against Candida albicans expressing DIP5 deletion mutant assessed as inhibition of fungal growth. The format is functional, organism-based.
Series [4] relates to Candida albicans. In words: Induction of ATP release from cytoplasm of Candida albicans SC5314 at 0.1 to 25 ug/ml by Promega Bactiter Glo assay. In kind it is functional, organism-based. In a few lines:
(§2)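 Release of cytoplasmic ATP from whole C. albicans cells (strains 2323 and SC5314) exposed to compound, measured with the BacTiter Glo luminescence kit per manufacturer's instructions. Read alongside whole-cell growth inhibition in the same strains, and compared with basal ATP release and total releasable ATP for each strain.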

The test system of series [5] is Candida albicans. Briefly: Antifungal activity against Candida albicans expressing CMD1 deletion mutant assessed as inhibition of fungal growth. In kind it is functional, organism-based.
Series [6] concerns Candida albicans. Briefly: Antifungal activity against Candida albicans expressing CRZ1 deletion mutant assessed as inhibition of fungal growth. The format is functional, organism-based.
Series [7] concerns Candida albicans. Briefly: Induction of ATP release from cytoplasm of Candida albicans isolate 2323 at 0.1 to 25 ug/ml by Promega Bactiter Glo assay. The format is functional, organism-based. In a few lines:
as §2

The next series deals with Nakaseomyces glabratus. In words: Antifungal activity against Candida glabrata MY1381 assessed as inhibition of fungal growth after 24 hrs. In kind it is functional. The note with it: MY1381, 24 h. The procedure, abridged: (§3)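 Broth dilution against each fungal strain. Inoculum 10^5 CFU/mL, compound in 2-fold serial dilution in growth medium at 37 °C. MIC is the lowest concentration inhibiting visible growth; MIC80 (prominent inhibition, MEC for Aspergillus) also read. Incubation 24 h, except 48 h for A. fumigatus.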

Series [8] deals with Aspergillus fumigatus. Briefly: Antifungal activity against Aspergillus fumigatus MF5668 assessed as inhibition of fungal growth after 48 hrs in presence of 50% human serum. In kind it is functional. The note with it: MF5668, 48 h. In a few lines: (§4)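 Whole-cell growth assay with incubation of 24 h for most strains, 48 h for A. fumigatus and 96 h for T. mentagrophytes. MIC is the lowest concentration inhibiting visible growth. MIC80 is prominent growth inhibition, also called MEC for Aspergillus.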

Series [9] concerns Aspergillus fumigatus. Briefly: Antifungal activity against Aspergillus fumigatus MF5668 assessed as inhibition of fungal growth after 48 hrs. In kind it is functional. The note with it: MF5668, 48 h. In a few lines:
as §3

For a further series, the system named is Staphylococcus aureus. Briefly: Antimicrobial activity against Staphylococcus aureus MB2865 assessed as inhibition of microbial growth after 24 hrs. To be noted: MB2865, 24 h. The format is functional.
Series [10] deals with Trichophyton mentagrophytes. Briefly: Antifungal activity against Trichophyton mentagrophytes MF7004 assessed as inhibition of fungal growth after 96 hrs. In kind it is functional. The note with it: MF7004, 96 h. In a few lines:
as §4

A further series relates to Candida parapsilosis. In words: Antifungal activity against Candida parapsilosis ATCC 22019 assessed as inhibition of fungal growth after 24 hrs. The format is functional. To be noted: Lodderomyces parapsilosis, ATCC 22019, 24 h. The procedure, abridged:
as §3

Another series relates to Clavispora lusitaniae. In words: Antifungal activity against Candida lusitaniae MY1396 assessed as inhibition of fungal growth after 24 hrs. The note with it: MY1396, 24 h. In kind it is functional. In a few lines:
as §4

A further series deals with Pichia kudriavzevii. Briefly: Antifungal activity against Candida krusei ATCC 6258 assessed as inhibition of fungal growth after 24 hrs. In kind it is functional. The note with it: ATCC 6258, 24 h. In a few lines:
as §3

The test system of another series is Candida tropicalis. In words: Antifungal activity against Candida tropicalis MY1012 assessed as inhibition of fungal growth after 24 hrs. In kind it is functional. The note with it: MY1012, 24 h. In a few lines:
as §3

The test system of series [11] is Candida albicans. Briefly: Antifungal activity against Candida albicans MY1055 assessed as inhibition of fungal growth after 24 hrs. In kind it is functional. The note with it: MY1055, 24 h. In a few lines:
as §3

Series [12] relates to Candida albicans. Briefly: Antifungal activity against Candida albicans MY1055 assessed as inhibition of fungal growth after 24 hrs in presence of 50% mouse serum. The note with it: MY1055, 24 h. In kind it is functional.
In series [13] the test system is Mus musculus. In words: Toxicity in DBA/2N mouse assessed as induction of lethality at 6.25 mg/kg, ip. Details: dose 6.25 mg/kg, route intraperitoneal. To be noted: in vivo. The format is organism-based.
The test system of series [14] is Candida albicans. In words: Antifungal activity against Candida albicans expressing RTA1+/- gene assessed as inhibition of fungal growth. The format is functional, organism-based.
In series [15] the test system is Candida albicans. In words: Antifungal activity against Candida albicans expressing AUR+/- gene assessed as inhibition of fungal growth. In kind it is functional, organism-based.
The test system of series [16] is Candida albicans. Briefly: Induction of ATP release from cytoplasm of Candida albicans SC5314 at 0.2 to 50 ug/ml by Promega Bactiter Glo assay. In kind it is functional, organism-based. In a few lines:
as §2

Series [17] deals with Mus musculus. In words: Toxicity in DBA/2N mouse assessed as induction of lethality at >12.5 mg/kg, ip. The format is organism-based. The note with it: in vivo.
Series [18] relates to Candida albicans. In words: Induction of ATP release from cytoplasm of Candida albicans isolate 2323 at 0.2 to 50 ug/ml by Promega Bactiter Glo assay. In kind it is functional, organism-based. In a few lines:
as §2

The structures appear in SMILES notation. Values after ≈ are worked out from the molar mass of the structure shown. Active and inactive are the calls of the source. The calls are words filed in the database; no cut-off is given here. Numbered stars: 1 amine (or outer) side, 2 acyl side, 3 side chain; on linkers, the order of the positions; unused ones are H or OH. Bridge positions count the residues as written; N and C are the ends. Square brackets hold non-standard residues; d marks the D form. Peptide text beside a SMILES is read from it. * marks the point of attachment. ξ: configuration not given here. X2 = CCCCCCCCCCCCC(C)C(CC(=O)[*:1])O[*:2]; X1 = CCCCCCCCCCCCC(C)(O)C(O)CC(=O)*; ξhSer = NC(CCO)C(=O)O

In the case of `C[C@@H]1[C@H](O)[C@@H](C)/C=C/C=C/C=C/C=C/C=C/C=C/C=C/[C@H](O[C@@H]2O[C@H](C)[C@@H](O)[C@H](N)[C@@H]2O)C[C@@H]2O[C@](O)(C[C@@H](O)C[C@@H](O)[C@H](O)CC[C@@H](O)C[C@@H](O)CC(=O)O[C@H]1C)C[C@H](O)[C@H]2C(=O)O`, the result in the series on Candida albicans [1] and in the series with Candida albicans [2] was inactive.

`CCCCCCCCCCCCC(C)C1CC(=O)N[C@@H](C)C(=O)NC(CCO)C(=O)N[C@@H](CCC(=O)O)C(=O)NCC(=O)N[C@@H](CO)C(=O)N[C@H](CC(N)=O)C(=O)N[C@H]([C@H](C)O)C(=O)NC(CCO)C(=O)O1` (some centres undefined) (A[ξhSer]EGS[dN][dT][ξhSer]; linker N-C via X2): the “growth inhibition (GI)” value in the series with Candida albicans [3] is “inactive”. For the same molecule, the result in the series with Candida albicans [4] and with Candida albicans [7] was inactive. Further, the “growth inhibition (GI)” value in the series with Candida albicans [5] and with Candida albicans [6] was “Active” throughout.

Consider `CCCCCCCCCCCCC(C)(O)C(O)CC(=O)N[C@@H](CO)C(=O)N[C@@H](C)C(=O)N[C@@H](CC(=O)O)C(=O)N[C@@H](C)C(=O)N[C@@H](CO)C(=O)N[C@@H](CO)C(=O)N[C@H](C(=O)O)[C@@H](C)O` (some centres undefined) (X1-SADASST-OH), for which the MIC (with Nakaseomyces glabratus; in the series with Aspergillus fumigatus [8]; in the series with Aspergillus fumigatus [9]; with Staphylococcus aureus; in series [10]; in the series on Candida parapsilosis) was more than 32 µg/mL throughout. The MIC in the series on Clavispora lusitaniae, in the series with Pichia kudriavzevii, with Candida tropicalis, with Candida albicans [11] and with Candida albicans [12] was more than 32 µg/mL throughout.

For the molecule `CC[C@H](C)C[C@H](C)CCCCCCCCC(=O)N[C@H]1C[C@@H](O)[C@@H](NCCN)NC(=O)[C@@H]2[C@@H](O)CCN2C(=O)[C@H]([C@H](O)CCN)NC(=O)[C@H]([C@H](O)[C@@H](O)c2ccc(O)cc2)NC(=O)[C@@H]2C[C@@H](O)CN2C(=O)[C@H]([C@@H](C)O)NC1=O` [CASPOFUNGIN], the MIC (in general, the lowest concentration that inhibits growth of the organism) was 0.25 µg/mL (≈ 0.229 µM) in the series on Nakaseomyces glabratus; 32 µg/mL in the series on Aspergillus fumigatus [8]; 32 µg/mL (≈ 29.3 µM) with Aspergillus fumigatus [9]; more than 32 µg/mL in the series with Staphylococcus aureus; 32 µg/mL (≈ 29.3 µM) in [10]; 0.5 µg/mL (≈ 0.457 µM) in the series with Candida parapsilosis. Also, the MIC was less than 0.03 µg/mL in the series with Clavispora lusitaniae, 1 µg/mL (≈ 0.915 µM) with Pichia kudriavzevii, 0.5 µg/mL (≈ 0.457 µM) in the series with Candida albicans [11] and 0.25 µg/mL in the series on Candida albicans [12]. In addition, the outcome in the series with Candida albicans [1] and with Candida albicans [2] was Active.

For `CCCCCCCCCCCC(C)(O)C1CC(=O)N[C@@H](CO)C(=O)N[C@H](C)C(=O)N[C@H](CC(=O)O)C(=O)N[C@@H](C)C(=O)N[C@H](CO)C(=O)N[C@H](CO)C(=O)N[C@H]([C@@H](C)O)C(=O)O1` (some centres undefined) [PHAEOFUNGIN], the Activity entry in the series on Mus musculus [13] was “Non-toxic”; in the series on Mus musculus [17], “Dose-dependent effect”. Also, the MIC was more than 32 µg/mL in the series with Nakaseomyces glabratus; more than 32 µg/mL with Aspergillus fumigatus [8]; 16 µg/mL (≈ 18 µM) in the series on Aspergillus fumigatus [9]; more than 32 µg/mL in the series on Staphylococcus aureus; 4 µg/mL (≈ 4.49 µM) in series [10]; more than 32 µg/mL with Candida parapsilosis. The MIC in the series with Clavispora lusitaniae was 32 µg/mL (≈ 36 µM); in the series on Pichia kudriavzevii, more than 32 µg/mL; in the series on Candida tropicalis, more than 32 µg/mL; with Candida albicans [11], 32 µg/mL (≈ 36 µM); with Candida albicans [12] it was more than 32 µg/mL. Also, the minimal effective concentration with Aspergillus fumigatus [9] (read-out: MEC) amounted to 8 µg/mL. Also, the “growth inhibition (GI)” value in the series on Candida albicans [14] and in the series on Candida albicans [15] was “Active” in each case. Besides, the “growth inhibition (GI)” value in the series on Candida albicans [3], in the series with Candida albicans [5] and with Candida albicans [6] was “inactive” each time. In addition, the result with Candida albicans [16] and in the series on Candida albicans [18] was Active. Besides, the MIC80 (as a rule, the lowest concentration that inhibits either 80% of growth or 80% of the strains tested, depending on the study) in the series with Candida parapsilosis was 32 µg/mL (≈ 36 µM); in the series on Pichia kudriavzevii, 32 µg/mL (≈ 36 µM); with Candida albicans [11], 16 µg/mL (≈ 18 µM).
